Laboratory results: ChEMBL document CHEMBL1134539, “Significance of asymmetric sites in choosing siderophores as deferration agents” (J Med Chem, 2001)
Several values for one entry are separate records, joined by “and”; a condition that tells them apart may be missing. Equal entries are not always repeated.

What was measured:
Rattus norvegicus = test: Iron clearance was stimulated by the compound was expressed as % efficiency by subcutaneous dose of 150 umol/kg; format: functional
Method in brief: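 Bile duct-cannulated, non-iron-overloaded male Sprague–Dawley rats (about 400 g) were kept in metabolic cages and given one sc dose of 150 µmol/kg. Bile was collected every 3 h and urine every 24 h over 48 h. Efficiency is the excreted iron minus that of control animals, divided by the theoretical iron excretion from dose and coordination chemistry.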

Paracoccus denitrificans [1] = test: Maximum velocity of accumulation of [55Fe]-labeled low-affinity component complexes by Paracoccus denitrificans; format: functional, organism-based; set-up: unit not given here
Method in brief: (§1)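 Late log-phase P. denitrificans (ATCC 17741), grown in defined low-iron medium with 0.5 μM Fe(III), washed and resuspended in transport buffer to OD660 1.00. Suspensions were preincubated 15 min at 30 °C with shaking before [55Fe] ferric chelate was added at 0.1–5.0 μM. Samples were taken every 20 s for 2 min, stopped in chilled buffer, filtered, rinsed and scintillation counted. Initial rates were expressed per mg protein, and Km and Vmax were taken from Lineweaver–Burk fits.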

Paracoccus denitrificans [2] = test: Michaelis-Menten constant for accumulation of [55Fe]-labeled low-affinity component complexes by Paracoccus denitrificans; format: functional, organism-based; method in brief: as §1
[3] = Iron clearance was stimulated by the compound was expressed as % distribution of excreted Fe in bile by subcutaneous dose of 150 umol/kg; format: ADME; settings: in vivo, sc
Method in brief: (§2)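 Non-iron-overloaded, bile duct-cannulated male Sprague–Dawley rats (about 400 g), housed in metabolic cages with free access to water. Single sc injection at 150 µmol/kg. Bile was collected at 3-h intervals for 48 h and urine every 24 h. Excreted iron was apportioned between bile and urine.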

[4] = Iron clearance was stimulated by the compound was expressed as % distribution of excreted Fe in urine by subcutaneous dose of 150 umol/kg; format: ADME; settings: in vivo, sc; method in brief: as §2
Paracoccus denitrificans [5] = test: Maximum velocity of accumulation of [55Fe]-labeled high-affinity component complexes by Paracoccus denitrificans; format: functional, organism-based; set-up: unit not given here; method in brief: as §1
Paracoccus denitrificans [6] = test: Michaelis-Menten constant for accumulation of [55Fe]-labeled high-affinity component complexes by Paracoccus denitrificans; format: functional, organism-based; method in brief: as §1

Km (Paracoccus denitrificans [6])	Compound	Efficiency (Rattus norvegicus)	Vmax (Paracoccus denitrificans [1])	Km (Paracoccus denitrificans [2])	Distribution of excreted Fe [3]	Distribution of excreted Fe [4]	Vmax (Paracoccus denitrificans [5])
	C[C@@H]1OC(c2cccc(O)c2O)=N[C@H]1C(=O)N(CCCNC(=O)c1cccc(O)c1O)CCCNC(=O)c1cccc(O)c1O	16%	96	3.5 µM	90.8%	9.2%	
0.11 µM	C[C@H]1OC(c2cccc(O)c2O)=N[C@@H]1C(=O)N(CCCCNC(=O)c1cccc(O)c1O)CCCNC(=O)c1cccc(O)c1O		245 and 247	0.55 µM and 0.53 µM			157 and 153
0.17 µM	C[C@H]1OC(c2cccc(O)c2O)=N[C@@H]1C(=O)N(CCCCNC(=O)c1cccc(O)c1O)CCCCNC(=O)c1cccc(O)c1O		229	1 µM			138

Compound	Km (Paracoccus denitrificans [6])	Efficiency (Rattus norvegicus)	Vmax (Paracoccus denitrificans [1])	Km (Paracoccus denitrificans [2])	Distribution of excreted Fe [3]	Distribution of excreted Fe [4]	Vmax (Paracoccus denitrificans [5])
C[C@H]1OC(c2cccc(O)c2O)=NC1C(=O)N(CCCNC(=O)c1cccc(O)c1O)CCCNC(=O)c1cccc(O)c1O (stereo not given in full)	0.23 µM	13.8%	413	2.2 µM	84.6%	15.4%	129
